Screens: PubChem, Johns Hopkins Ion Channel Center
MrgX1 agonist: activates human MrgX1 receptor signaling | hit rate 0.44% among 310,000 | B-score at 10 µM | MrgX1-HEK293 cells, Fluo-4 calcium fluorescence, agonist mode; stronger effect = higher value;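 active = calcium response B-score plate-corrected fluorescence ratio at least 3 library SD, with starting fluorescence B-score inside 5 SD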
Target sequence (Q96LB2 whole entry, looked up): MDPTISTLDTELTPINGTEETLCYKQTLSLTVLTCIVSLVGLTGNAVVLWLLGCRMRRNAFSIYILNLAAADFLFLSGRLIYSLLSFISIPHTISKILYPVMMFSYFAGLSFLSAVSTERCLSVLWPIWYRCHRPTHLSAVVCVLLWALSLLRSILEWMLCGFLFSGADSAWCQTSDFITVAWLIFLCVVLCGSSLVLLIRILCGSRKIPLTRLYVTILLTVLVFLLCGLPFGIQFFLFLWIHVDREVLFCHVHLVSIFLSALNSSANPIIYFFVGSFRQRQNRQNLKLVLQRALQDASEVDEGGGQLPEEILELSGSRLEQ
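Material – MrgX1-expressing HEK293 cells · Input – 15,000 cells seeded per well · Dosing – compound as first of three additions · Times – overnight seeding, then 1 h dark dye loading · Measured by – kinetic Fluo-4 NW fluorescence of intracellular calcium · Read-out – B-scored fluorescence response ratio · Benchmarks – positive and negative control wells on each plate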
MrgX1 PAM: allosterically activates human MrgX1 receptor signaling. hit rate 0.63% among 310,000. AID 588675. B-score at 10 µM. MrgX1-HEK293, Fluo-4 calcium flux, FDSS; stronger effect = higher value;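 active = plate-corrected calcium response at least 3 library SD above typical, normal starting fluorescence, not activating the receptor alone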;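 also: compound read alongside a low EC10 to EC30 dose of BAM8-22 agonist; peak minus trough fluorescence over baseline measured at the second addition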
RGS4 block: human RGS4 inhibition | hit rate 0.45% among 310,000 | HEK293 M3R/RGS4 inducible, Fluo-4 calcium flux; stronger effect = higher value; triggered by carbachol at its EC20 | AID 463165 | B-score at 10 µM | P49798;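 active = B-score, a plate-corrected calcium signal, over three deviations above library mean, with baseline fluorescence within five deviations of library mean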;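 also: RGS4 expression induced by doxycycline in cells with stable M3 receptor; B-score is computed from the integrated fluorescence ratio over baseline after carbachol; higher B-score means a larger calcium signal and so more RGS4 inhibition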
Target sequence (P49798 whole entry, looked up): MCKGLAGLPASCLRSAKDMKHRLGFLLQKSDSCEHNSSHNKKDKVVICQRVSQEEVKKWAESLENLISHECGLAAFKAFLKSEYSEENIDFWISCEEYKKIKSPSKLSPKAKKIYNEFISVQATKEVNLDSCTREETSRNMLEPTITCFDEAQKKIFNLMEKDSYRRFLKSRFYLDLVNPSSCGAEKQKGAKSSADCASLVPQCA
RGS4 pot: RGS4 potentiation or activation | B-score at 10 µM | hit rate 0.92% among 310,000 | HEK293 M3R/inducible RGS4, carbachol calcium flux Fluo4; stronger effect = lower value;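 active = B-score of the integrated calcium signal more than 4 SD below the library mean, with starting fluorescence not abnormally high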;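 also: negative B-score means reduced calcium response which marks RGS4 activation or potentiation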
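test system = HEK293 cells with stable M3R and inducible RGS4 | schedule = recording 10 s baseline at 1 Hz, 100 s post-agonist | technique = Fluo4-AM (2 µM) calcium-flux fluorescence, kinetic read | measure = Agonist-evoked peak-minus-minimum fluorescence over baseline, integrated ratio, B score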
MrgX1 antagonist: human MrgX1 receptor antagonism, primary screen; B-score at 10 µM; MRGX1-HEK293 calcium flux, Fluo-4, BAM8-22 antagonism; stronger effect = lower value; hit rate 1.3% among 310,000; AID 588676;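 active = calcium-response B-score plate-corrected more than 3 library SD below zero, starting fluorescence within 5 deviations, no agonist response on first addition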;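 also: peak minus trough fluorescence over baseline after final BAM8-22 challenge near maximal dose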
RGS4 inh valid: validation of RGS4 inhibitors. shares compounds with RGS4 block. HEK293 M3R/RGS4, carbachol calcium Fluo-4 fluorescence; carbachol added at its EC20; 0 = buffer wells, 100 = carbachol control. calcium response, % at 10 µM. hit rate 65% among 1,700. AID 492999;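 active = duplicate-averaged calcium response above the buffer-only control mean plus 5 SD of those controls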;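 also: integrated fluorescence ratio F max minus min over baseline F0; higher response in RGS4-induced cells means RGS4 inhibition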
RGS4 uninduced: checks RGS4 inhibitor effects in non-induced HEK293 M3R cells | shares compounds with RGS4 block | carbachol calcium Fluo-4; submaximal (EC20) carbachol stimulus; buffer wells 0%, carbachol control wells 100% | activity (percent), % at 10 µM | hit rate 20% among 1,900 | AID 493000; call rule not given here;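 also: RGS4 induction absent so cells express M3R without RGS4; higher means more calcium signal and flags a non-specific hit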
M3R basal Ca ctr: signal in non-induced cells without carbachol, RGS4 inhibitor counter-screen | shares compounds with RGS4 block | calcium response (agonist-mode artifact), % at 10 µM | hit rate 22% among 1,900 | AID 493001 | HEK293 M3R/RGS4 non-induced, Fluo-4 calcium, no carbachol; normalised: buffer wells 0%, carbachol wells 100%;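 active = duplicate-averaged calcium rise in uninduced cells above buffer wells' mean plus 5 SD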
Starred values were filed as active, the others as inactive. Rows were chosen to be rich in hits. Some 3.5% of all compounds tested hit in one or more screens of this group.

How did CCOC(=O)C1CCN(CC(=O)c2c(C)n(C)c3ccc(OC)cc23)CC1 do in these assays?
MrgX1 agonist: inactive; MrgX1 PAM: inactive; RGS4 block: 4.9*; RGS4 pot: inactive; MrgX1 antagonist: inactive; RGS4 inh valid: 13%*; RGS4 uninduced: inactive; M3R basal Ca ctr: inactive

Results for c1ccc2c(c1)OCC(c1csc3ncnc(N4CCCCC4)c13)O2 (configuration not stated) ?
MrgX1 agonist: inactive; MrgX1 PAM: inactive; RGS4 block: inactive; RGS4 pot: inactive; MrgX1 antagonist: inactive

Results for S=C(Nc1ccccc1)Nc1nc2ccccc2n1CCOc1ccc(Br)cc1 ?
MrgX1 agonist: inactive; MrgX1 PAM: inactive; RGS4 block: 5*; RGS4 pot: inactive; MrgX1 antagonist: inactive; RGS4 inh valid: 10%*; RGS4 uninduced: inactive; M3R basal Ca ctr: inactive

Results for COC(=O)Nc1nn(-c2ccc(OC)cc2)c(=O)c(C#N)c1C ?
MrgX1 agonist: inactive; MrgX1 PAM: inactive; RGS4 block: inactive; RGS4 pot: inactive; MrgX1 antagonist: inactive

How did CCn1c2ccccc2c2cc(NC(=O)COC(=O)c3cc(S(N)(=O)=O)c(Cl)cc3Cl)ccc21 do in these assays?
MrgX1 agonist: inactive; MrgX1 PAM: inactive; RGS4 block: inactive; RGS4 pot: inactive; MrgX1 antagonist: inactive

How did CCOC(=O)c1c(-c2ccccc2)csc1NC(=O)CSc1nc(C)cc(C)n1 do in these assays?
MrgX1 agonist: inactive; MrgX1 PAM: inactive; RGS4 block: inactive; RGS4 pot: inactive; MrgX1 antagonist: inactive; RGS4 inh valid: inactive; RGS4 uninduced: inactive; M3R basal Ca ctr: inactive

How did Cc1cc(C)nc(OC(=O)c2c(Cl)cc(Cl)cc2Cl)n1 do in these assays?
MrgX1 agonist: inactive; MrgX1 PAM: inactive; RGS4 block: inactive; RGS4 pot: inactive; MrgX1 antagonist: inactive

Results for NNC(=O)c1nc[nH]c1C(=O)Nc1ccccn1 ?
MrgX1 agonist: inactive; MrgX1 PAM: inactive; RGS4 block: 15*; RGS4 pot: inactive; MrgX1 antagonist: inactive; RGS4 inh valid: 5.0%*; RGS4 uninduced: inactive; M3R basal Ca ctr: inactive

Results for Cc1ccsc1/C=N/NC(=S)NCCc1ccccc1 ?
MrgX1 agonist: inactive; MrgX1 PAM: inactive; RGS4 block: 8.6*; RGS4 pot: inactive; MrgX1 antagonist: inactive; RGS4 inh valid: 18%*; RGS4 uninduced: inactive; M3R basal Ca ctr: inactive

What do the screens show for `S=C(Nc1ccccc1)Nc1ccc(Cl)cc1Cl`?
MrgX1 agonist: inactive; MrgX1 PAM: inactive; RGS4 block: inactive; RGS4 pot: inactive; MrgX1 antagonist: inactive

What do the screens show for `Cc1ccc(NC(=O)/C=N/OCC(=O)NCc2ccccc2Cl)cc1`?
MrgX1 agonist: inactive; MrgX1 PAM: inactive; RGS4 block: inactive; RGS4 pot: inactive; MrgX1 antagonist: inactive

Results for CCCCC1=CC2=C(c3ccco3)C(=O)C(C)(OC(=O)c3ccc(OC)cc3)C(=O)C2=CN1Cc1ccco1 (configuration not stated) ?
MrgX1 agonist: inactive; MrgX1 PAM: inactive; RGS4 block: inactive; RGS4 pot: inactive; MrgX1 antagonist: -4.6*; RGS4 inh valid: inactive; RGS4 uninduced: inactive; M3R basal Ca ctr: inactive

Results for Cc1[nH]n(-c2ncc(-c3ccccc3)s2)c(=O)c1C(c1ccc(Br)cc1)C(C#N)C#N (configuration not stated) ?
MrgX1 agonist: inactive; MrgX1 PAM: inactive; RGS4 block: 16*; RGS4 pot: inactive; MrgX1 antagonist: -6.8*; RGS4 inh valid: 50%*; RGS4 uninduced: inactive; M3R basal Ca ctr: 51%*

What do the screens show for `CN(C)c1ccccc1C(=O)N1CCCC(C(=O)c2ccc3ccccc3c2)C1` (configuration not stated)?
MrgX1 agonist: inactive; MrgX1 PAM: inactive; RGS4 block: inactive; RGS4 pot: inactive; MrgX1 antagonist: inactive

How did COc1cc(/C=C2/C(=O)ON=C2c2ccccc2)ccc1O do in these assays?
MrgX1 agonist: 28*; MrgX1 PAM: inactive; RGS4 block: 11*; RGS4 pot: inactive; MrgX1 antagonist: inactive; RGS4 inh valid: 38%*; RGS4 uninduced: inactive; M3R basal Ca ctr: 97%*

What do the screens show for `COc1cccc(/C=N/NC(=O)C(=O)N2CCCC2)c1O`?
MrgX1 agonist: inactive; MrgX1 PAM: inactive; RGS4 block: inactive; RGS4 pot: inactive; MrgX1 antagonist: inactive

Results for COc1ccccc1-n1ccnc(SCC(=O)NCCc2ccccc2)c1=O ?
MrgX1 agonist: inactive; MrgX1 PAM: inactive; RGS4 block: inactive; RGS4 pot: inactive; MrgX1 antagonist: inactive

How did COc1ccc(CCNc2nc(-c3cccnc3)nc3ccccc23)cc1OC do in these assays?
MrgX1 agonist: inactive; MrgX1 PAM: inactive; RGS4 block: inactive; RGS4 pot: inactive; MrgX1 antagonist: inactive

How did CC(C)(C)OC1NS(=O)(=O)OCC1NCOC(Cl)(Cl)Cl (configuration not stated) do in these assays?
MrgX1 agonist: inactive; MrgX1 PAM: inactive; RGS4 block: 19*; RGS4 pot: inactive; MrgX1 antagonist: inactive; RGS4 inh valid: 26%*; RGS4 uninduced: 40%*; M3R basal Ca ctr: 22%*

How did COc1ccc2c(c1)C(=NNc1ccc(C(=O)O)cc1)c1cc(OC)ccc1-2 do in these assays?
MrgX1 agonist: inactive; MrgX1 PAM: inactive; RGS4 block: 6.7*; RGS4 pot: inactive; MrgX1 antagonist: inactive; RGS4 inh valid: 22%*; RGS4 uninduced: inactive; M3R basal Ca ctr: inactive

Results for Cc1ccc(N=C2NC(=O)/C(=C/c3cccnc3)S2)c(C)c1 ?
MrgX1 agonist: inactive; MrgX1 PAM: inactive; RGS4 block: 7.9*; RGS4 pot: inactive; MrgX1 antagonist: inactive; RGS4 inh valid: 20%*; RGS4 uninduced: inactive; M3R basal Ca ctr: inactive

Results for C/C(=N\NC(=O)CNC(=O)c1cccc(F)c1)c1ccc2ccccc2c1 ?
MrgX1 agonist: inactive; MrgX1 PAM: inactive; RGS4 block: inactive; RGS4 pot: inactive; MrgX1 antagonist: inactive

How did Cc1cccc(Nc2nc(N3CCCC3)nc(N3CCCC3)n2)c1 do in these assays?
MrgX1 agonist: inactive; MrgX1 PAM: inactive; RGS4 block: inactive; RGS4 pot: inactive; MrgX1 antagonist: inactive; RGS4 inh valid: inactive; RGS4 uninduced: inactive; M3R basal Ca ctr: inactive

How did CC1=NN(Cc2ccccc2)C(=O)C1C(c1ccncc1)C(C#N)C#N (configuration not stated) do in these assays?
MrgX1 agonist: inactive; MrgX1 PAM: inactive; RGS4 block: 4.8*; RGS4 pot: inactive; MrgX1 antagonist: inactive; RGS4 inh valid: 7.5%*; RGS4 uninduced: inactive; M3R basal Ca ctr: inactive
